# Laboratory results: ChEMBL document CHEMBL2311419, “Discovery of coumarin-dihydropyridine hybrids as bone anabolic agents” (J Med Chem, 2013)
# The source made the active and inactive calls. The calls are words filed in the database; no cut-off is given here.
# Assays:
# Mus musculus [1] = test: Inhibition of osteoclastogenesis in ovariectomized BALB/c mouse model assessed as suppression of TRAP gene expression at 1 mg/kg/day, po qd for 8 weeks by qPCR analysis; type: functional, organism-based
# Mus musculus [2] = species: Mus musculus; test: Stimulation of alkaline phosphatase activity in mouse calvarial osteoblasts assessed as concentration required for maximum activity after 48 hrs by spectrophotometric analysis
# In short: (§1)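 Calvarial osteoblasts were exposed to compounds over 1 pM to 1 µM. ALP activity was read spectrophotometrically as optical density at 405 nm. Results were expressed as % ALP activity, with EC50 and Emax derived from the concentration series.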
# Mus musculus [3] = test: Induction of new bone formation in ovariectomized BALB/c mouse model assessed as increase in bone formation rate at 10 mg/kg/day, po qd for 8 weeks by bone histomorphometry analysis (Rvb =0.10 um'3/um'2/day); type: functional
# Mus musculus [4] = test: Antiosteoporotic activity in ovariectomized BALB/c mouse model assessed as restoration of ovariectomy-induced deterioration of trabecular microarchitecture at 1 to 10 mg/kg/day, po qd for 8 weeks; type: functional, organism-based; conditions: Trabecula
# Calvarial osteoblast [5] = test: Induction of mineralization in mouse calvarial osteoblasts assessed as increase of mineralized nodules formation measuring concentration required for maximum activity after 21 days by alizarin red-S staining based spectrophotometric analysis; type: functional
# Calvarial osteoblast [6] = test: Induction of osteoblastogenesis in mouse calvarial osteoblasts assessed as increase in expression of BMP2 gene at 100 pM to 10 nM by qPCR analysis relative to control; type: functional
# Mus musculus [7] = test: Antiosteoporotic activity in ovariectomized BALB/c mouse model assessed as restoration of ovariectomy-induced reduction in trabecular number at 1 mg/kg/day, po qd for 8 weeks (reference value: 0.12+/-0.02 /mm); type: functional, Trabecula
# Mus musculus [8] = test: Induction of new bone formation in ovariectomized BALB/c mouse model assessed as increase in mineral apposition rate at 5 mg/kg/day, po qd for 8 weeks by bone histomorphometry analysis (Rvb =0.11 um/day); type: functional
# Mus musculus [9] = test: Antiosteoporotic activity in ovariectomized BALB/c mouse model assessed as restoration of ovariectomy-induced reduction in trabecular number at 5 mg/kg/day, po qd for 8 weeks (reference value: 0.12+/-0.02 /mm); type: functional, Trabecula
# Mus musculus [10] = test: Antiosteoporotic activity in ovariectomized BALB/c mouse model assessed as restoration of ovariectomy-induced reduction in bone volume/trabecular volume at 10 mg/kg/day, po qd for 8 weeks (reference value: 0.45+/-0.07%); type: functional, Trabecula; parameters: scale not given: the % may be the effect or the level left
# Calvarial osteoblast [11] = test: Induction of osteoblastogenesis in mouse calvarial osteoblasts assessed as increase in expression of ALP gene at 100 pM to 10 nM by qPCR analysis relative to control; type: functional
# Mus musculus [12] = species: Mus musculus; test: Stimulation of alkaline phosphatase activity in mouse calvarial osteoblasts at 1 pM to 1 uM after 48 hrs by spectrophotometric analysis; in short: as §1
# Mus musculus [13] = test: Antiosteoporotic activity in ovariectomized BALB/c mouse model assessed as restoration of ovariectomy-induced reduction in trabecular number at 10 mg/kg/day, po qd for 8 weeks (reference value: 0.12+/-0.02 /mm); type: functional, Trabecula
# Calvarial osteoblast [14] = test: Induction of osteoblastogenesis in mouse calvarial osteoblasts assessed as increase in expression of RUNX2 gene at 100 pM by qPCR analysis relative to control; type: functional, cell-based
# Mus musculus [15] = test: Inhibition of osteoclastogenesis in ovariectomized BALB/c mouse model assessed as suppression of RANK gene expression at 1 mg/kg/day, po qd for 8 weeks by qPCR analysis; type: functional, organism-based
# Calvarial osteoblast [16] = test: Induction of osteoblastogenesis in mouse calvarial osteoblasts assessed as increase in expression of osteocalcin gene at 100 pM by qPCR analysis relative to control; type: functional, cell-based
# Mus musculus [17] = test: Induction of osteoblast differentiation in ovariectomized BALB/c mouse model assessed as upregulation of COL1 mRNA expression po administered qd for 8 weeks by qPCR analysis; type: functional, organism-based
# Mus musculus [18] = test: Induction of osteoblast differentiation in ovariectomized BALB/c mouse model assessed as upregulation of RUNX2 mRNA expression at 1 mg/kg/day, po qd for 8 weeks by qPCR analysis; type: functional, organism-based
# Mus musculus [19] = test: Inhibition of osteoclastogenesis in ovariectomized BALB/c mouse model assessed as increase in OPG/RANKL ratio at 5 to 10 mg/kg/day, po qd for 8 weeks by qPCR analysis; type: functional, organism-based
# Mus musculus [20] = test: Induction of new bone formation in ovariectomized BALB/c mouse model assessed as increase in mineral apposition rate at 10 mg/kg/day, po qd for 8 weeks by bone histomorphometry analysis (Rvb =0.11 um/day); type: functional
# Mus musculus [21] = test: Antiosteoporotic activity in ovariectomized BALB/c mouse model assessed as restoration of ovariectomy-induced increase in trabecular separation at 5 mg/kg/day, po qd for 8 weeks (reference value: 0.99+/-0.08mm); type: functional, Trabecula
# Mus musculus [22] = test: Induction of new bone formation in ovariectomized BALB/c mouse model assessed as increase in bone formation rate at 1 mg/kg/day, po qd for 8 weeks by bone histomorphometry analysis (Rvb =0.10 um'3/um'2/day); type: functional
# Calvarial osteoblast [23] = test: Induction of osteoblastogenesis in mouse calvarial osteoblasts assessed as increase in expression of COL1 gene at 100 pM by qPCR analysis relative to control; type: functional, cell-based
# Mus musculus [24] = test: Antiosteoporotic activity in ovariectomized BALB/c mouse model assessed as restoration of ovariectomy-induced increase in structural model index at 1 mg/kg/day, po qd for 8 weeks; type: functional, organism-based
# Calvarial osteoblast [25] = test: Induction of osteoblastogenesis in mouse calvarial osteoblasts assessed as increase in expression of ALP gene at 100 pM by qPCR analysis relative to control; type: functional, cell-based
# Calvarial osteoblast [26] = test: Induction of osteoblastogenesis in mouse calvarial osteoblasts assessed as increase in RUNX2 expression at 100 pM to 10 nM by Western blotting analysis; type: functional, cell-based
# Mus musculus [27] = test: Induction of new bone formation in ovariectomized BALB/c mouse model assessed as increase in mineral apposition rate at 1 mg/kg/day, po qd for 8 weeks by bone histomorphometry analysis (Rvb =0.11 um/day); type: functional
# Mus musculus [28] = test: Antiosteoporotic activity in ovariectomized BALB/c mouse model assessed as restoration of ovariectomy-induced increase in trabecular separation at 1 mg/kg/day, po qd for 8 weeks (reference value: 0.99+/-0.08mm); type: functional, Trabecula
# Mus musculus [29] = test: Induction of osteoblast differentiation in ovariectomized BALB/c mouse model assessed as upregulation of RUNX2 mRNA expression po administered qd for 8 weeks by qPCR analysis; type: functional, organism-based
# Mus musculus [30] = test: Antiosteoporotic activity in ovariectomized BALB/c mouse model assessed as restoration of ovariectomy-induced increase in structural model index at 5 mg/kg/day, po qd for 8 weeks; type: functional, organism-based
# Mus musculus [31] = test: Inhibition of osteoclastogenesis in ovariectomized BALB/c mouse model assessed as suppression of TRAP gene expression at 5 to 10 mg/kg/day, po qd for 8 weeks by qPCR analysis; type: functional, organism-based
# Mus musculus [32] = test: Inhibition of bone turnover in ovariectomized BALB/c mouse model assessed as reduction in ovariectomy-induced serum CTx levels at 1 mg/kg/day, po qd for 8 weeks by ELISA; type: functional, organism-based
# Mus musculus [33] = test: Hepatotoxicity against BALB/c mouse assessed as morphological changes at 1 to 10 mg/kg/day, po after 2 months; type: toxicity, organism-based; parameters: route oral; conditions: in vivo
smiles,measurement,setting,value
CCOC(=O)C1=C(C)NC2=C(C(=O)CCC2)C1c1cc(C(C)CC)c2oc(=O)c(C(=O)OC)cc2c1 (stereo not drawn),inhibition,Mus musculus [1],Active
same,Concentration giving maximum ALP activity,Mus musculus [2],100 pM
same,Activity,Mus musculus [3],0.31 um3/um2/day
same,Activity,Mus musculus [4],Active
same,Concentration for maximum mineralization,Calvarial osteoblast [5],100 pM
same,fold change (FC),Calvarial osteoblast [6],1.5
same,Activity,Mus musculus [7],0.4 /millimeter
same,Activity,Mus musculus [8],0.294 micrometer/day
same,Activity,Mus musculus [9],0.3 /millimeter
same,Activity,Mus musculus [10],2.07%
same,fold change (FC),Calvarial osteoblast [11],1.5
same,Activity,Mus musculus [12],80%
same,Activity,Mus musculus [13],0.32 /millimeter
same,Activity,Calvarial osteoblast [14],Active
same,inhibition,Mus musculus [15],Active
same,Activity,Calvarial osteoblast [16],Active
same,Activity,Mus musculus [17],Dose-dependent effect
same,Activity,Mus musculus [18],Active
same,inhibition,Mus musculus [19],Active
same,Activity,Mus musculus [20],0.276 micrometer/day
same,Activity,Mus musculus [21],0.72 mm
same,Activity,Mus musculus [22],0.37 um3/um2/day
same,Activity,Calvarial osteoblast [23],Active
same,Activity,Mus musculus [24],Active
same,Activity,Calvarial osteoblast [25],Active
same,Activity,Calvarial osteoblast [26],Active
same,Activity,Mus musculus [27],0.291 micrometer/day
same,Activity,Mus musculus [28],0.66 mm
same,Activity,Mus musculus [29],Dose-dependent effect
same,Activity,Mus musculus [30],Active
same,inhibition,Mus musculus [31],Active
same,inhibition,Mus musculus [32],Active
same,Activity,Mus musculus [33],Non-toxic
